How the values were obtained:
[1] = biological target: T1, Myelin-associated glycoprotein (Homo sapiens, UniProt P20916); assay: Inhibition of MAG -Fc chimera expressed in CHO cells using NeuAc alpha2-3Galbeta1-4GlcNAc-R coupled biotinylated polyacrylamide after 30 mins by ELISA; format: cell-based
T1 sequence (P20916 whole entry): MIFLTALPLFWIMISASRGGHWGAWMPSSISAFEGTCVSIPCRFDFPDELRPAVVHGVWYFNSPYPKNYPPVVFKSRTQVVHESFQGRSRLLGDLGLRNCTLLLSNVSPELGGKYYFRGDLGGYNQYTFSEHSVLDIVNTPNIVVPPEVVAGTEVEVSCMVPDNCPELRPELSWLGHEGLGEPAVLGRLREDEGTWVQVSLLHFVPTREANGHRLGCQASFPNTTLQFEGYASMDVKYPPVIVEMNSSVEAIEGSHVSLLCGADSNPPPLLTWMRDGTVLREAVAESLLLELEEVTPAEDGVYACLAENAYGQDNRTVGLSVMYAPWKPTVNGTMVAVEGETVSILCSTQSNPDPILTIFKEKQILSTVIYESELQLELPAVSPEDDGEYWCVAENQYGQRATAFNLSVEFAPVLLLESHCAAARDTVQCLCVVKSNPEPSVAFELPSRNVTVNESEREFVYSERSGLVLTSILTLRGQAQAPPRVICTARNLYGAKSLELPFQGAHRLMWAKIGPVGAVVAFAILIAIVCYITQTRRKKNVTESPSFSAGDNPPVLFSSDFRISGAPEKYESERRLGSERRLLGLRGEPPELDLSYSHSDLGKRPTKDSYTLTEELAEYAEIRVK
Procedure, shortened: (§1)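 Each compound was run in triplicate and assayed on three separate days, each time alongside at least one other compound to check for drift. IC50 is the mean and standard deviation of the three separate assays.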

[2] = biological target: T1, Myelin-associated glycoprotein; assay: Binding affinity to wild type MAG at 400 uM by Isothermal titration calorimetry
[3] = biological target: T1, Myelin-associated glycoprotein; assay: Inhibition of MAG
Procedure, shortened: as §1, with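 “Competition format: MAG-Fc chimera binding to a polymeric ligand adsorbed on plate wells, with the inhibitor titrated to give IC50. Each” for “Each”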

[4] = biological target: T1, Myelin-associated glycoprotein; assay: Binding affinity to MAG
Procedure, shortened: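 Competitive inhibition of MAG-Fc chimera binding to a polymeric ligand adsorbed in microplate wells, run in triplicate. Each compound was assayed three times on separate days, alongside at least one other compound, and the IC50 reported as mean and standard deviation. Apparent Kd values were calculated from IC50 against a reference ligand whose Kd was measured by isothermal titration calorimetry.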

Row | SMILES | IC50 [1] [nM] | Kd [2] [nM] | IC50 [3] [nM] | Kd [4] [nM]
1 | COC(=O)[C@@H](NC(C)=O)[C@@H](C)O[C@H]1O[C@H](CO[C@]2(C(=O)O)C[C@H](O)[C@@H](NC(C)=O)[C@H]([C@H](O)[C@H](O)CO)O2)[C@H](O)[C@H](O[C@@H]2O[C@H](CO)[C@H](O)[C@H](O)[C@H]2O)[C@H]1NC(C)=O | 7900 | 13000 | – | –
2 | CC(=O)N[C@H]1[C@H](OCC[Si](C)(C)C)O[C@H](CO)[C@H](O)[C@@H]1O[C@@H]1O[C@H](CO)[C@H](O)[C@H](O[C@]2(C(=O)O)C[C@H](O)[C@@H](NC(C)=O)[C@H]([C@H](O)[C@H](O)CO)O2)[C@H]1O | – | – | – | 180000
3 | CC(=O)N[C@@H]1[C@@H](O[C@@H]2O[C@H](CO)[C@H](O)[C@H](O[C@]3(C(=O)O)C[C@H](O)[C@@H](NC(C)=O)[C@H]([C@H](O)[C@H](O)CO)O3)[C@H]2O)[C@@H](O)[C@@H](CO)O[C@H]1Sc1ccc(C)cc1 | – | – | 272000 | –
4 | CC(=O)N[C@H]1[C@@H](OCc2ccccc2)O[C@H](CO)[C@H](O)[C@@H]1O[C@@H]1O[C@H](CO)[C@H](O)[C@H](O[C@]2(C(=O)O)C[C@H](O)[C@@H](NC(C)=O)[C@H]([C@H](O)[C@H](O)CO)O2)[C@H]1O | – | – | 52000 | –
5 | CC(=O)N[C@H]1[C@@H](O[C@H](C)[C@H](N)C(=O)O)O[C@H](CO)[C@H](O)[C@@H]1O[C@@H]1O[C@H](CO)[C@H](O)[C@H](O[C@]2(C(=O)O)C[C@H](O)[C@@H](NC(C)=O)[C@H]([C@H](O)[C@H](O)CO)O2)[C@H]1O | – | – | 1200 | –
6 | CC(=O)N[C@H]1[C@H]([C@H](O)[C@H](O)CNC(=O)c2ccccc2)O[C@@](O[C@H]2[C@@H](O)[C@@H](CO)O[C@@H](O[C@H]3[C@@H](O)[C@@H](CO)O[C@@H](OCC[Si](C)(C)C)[C@@H]3O)[C@@H]2O)(C(=O)O)C[C@@H]1O | – | – | – | 32000
7 | O=C(CF)N[C@H]1[C@H]([C@H](O)[C@H](O)CNC(=O)c2ccccc2)O[C@@](OCc2cccc(F)c2F)(C(=O)O)C[C@@H]1O | – | – | – | 500
8 | COC(=O)[C@@H](NC(C)=O)[C@@H](C)O[C@H]1O[C@H](CO)[C@H](O)[C@H](O[C@@H]2O[C@H](CO)[C@H](O)[C@H](O[C@]3(C(=O)O)C[C@H](O)[C@@H](NC(C)=O)[C@H]([C@H](O)[C@H](O)CO)O3)[C@H]2O)[C@H]1NC(C)=O | 1200 | 1900 | – | –
9 | COC(=O)[C@@H](NC(C)=O)[C@@H](C)O[C@H]1O[C@H](CO)[C@H](O)[C@H](O[C@@H]2O[C@H](CO)[C@H](O)[C@H](O[C@]3(C(=O)O)C[C@H](O)[C@@H](NC(C)=O)[C@H]([C@H](O)[C@H](O)CNC(=O)c4ccccc4)O3)[C@H]2O)[C@H]1NC(C)=O | 650 | 1000 | – | –
10 | COC(=O)[C@@H](NC(C)=O)[C@@H](C)O[C@H]1O[C@H](CO)[C@H](O)[C@H](O[C@@H]2O[C@H](CO)[C@H](O)[C@H](O[C@]3(C(=O)O)C[C@H](O)[C@@H](NC(C)=O)[C@H]([C@H](O)[C@H](O)CNC(=O)c4ccc(Cl)cc4)O3)[C@H]2O)[C@H]1NC(C)=O | 610 | 1000 | – | –
11 | COC(=O)[C@@H](NC(C)=O)[C@@H](C)O[C@H]1O[C@H](CO[C@]2(C(=O)O)C[C@H](O)[C@@H](NC(C)=O)[C@H]([C@H](O)[C@H](O)CNC(=O)c3ccc(Cl)cc3)O2)[C@H](O)[C@H](O[C@@H]2O[C@H](CO)[C@H](O)[C@H](O)[C@H]2O)[C@H]1NC(C)=O | 640 | 1000 | – | –

Further lines, with some results ahead:

Row | IC50 [1] [nM] | Kd [2] [nM] | IC50 [3] [nM] | SMILES | Kd [4] [nM]
12 | 9 | 15 | – | COC(=O)[C@@H](NC(C)=O)[C@@H](C)O[C@H]1O[C@H](CO[C@]2(C(=O)O)C[C@H](O)[C@@H](NC(C)=O)[C@H]([C@H](O)[C@H](O)CNC(=O)c3ccc(F)cc3)O2)[C@H](O)[C@H](O[C@@H]2O[C@H](CO)[C@H](O)[C@H](O[C@]3(C(=O)O)C[C@H](O)[C@@H](NC(C)=O)[C@H]([C@H](O)[C@H](O)CO)O3)[C@H]2O)[C@H]1NC(C)=O | –
13 | – | – | 300 | CC(=O)N[C@H]1[C@@H](O[C@H](C)[C@H](N)C(=O)O)O[C@H](CO[C@]2(C(=O)O)C[C@H](O)[C@@H](NC(C)=O)[C@H]([C@H](O)[C@H](O)CO)O2)[C@H](O)[C@@H]1O[C@@H]1O[C@H](CO)[C@H](O)[C@H](O[C@]2(C(=O)O)C[C@H](O)[C@@H](NC(C)=O)[C@H]([C@H](O)[C@H](O)CO)O2)[C@H]1O | –
14 | 79 | 130 | – | COC(=O)[C@@H](NC(C)=O)[C@@H](C)O[C@H]1O[C@H](CO)[C@H](O)[C@H](O[C@@H]2O[C@H](CO)[C@H](O)[C@H](O[C@]3(C(=O)O)C[C@H](O)[C@@H](NC(C)=O)[C@H]([C@H](O)[C@H](O)CNC(=O)c4ccc(F)cc4)O3)[C@H]2O)[C@H]1NC(C)=O | –
15 | 1100 | 1760 | – | COC(=O)[C@@H](NC(C)=O)[C@@H](C)O[C@H]1O[C@H](CO[C@]2(C(=O)O)C[C@H](O)[C@@H](NC(C)=O)[C@H]([C@H](O)[C@H](O)CNC(=O)c3ccc(F)cc3)O2)[C@H](O)[C@H](O[C@@H]2O[C@H](CO)[C@H](O)[C@H](O)[C@H]2O)[C@H]1NC(C)=O | –
16 | 300 | 480 | – | COC(=O)[C@@H](NC(C)=O)[C@@H](C)O[C@H]1O[C@H](CO[C@]2(C(=O)O)C[C@H](O)[C@@H](NC(C)=O)[C@H]([C@H](O)[C@H](O)CO)O2)[C@H](O)[C@H](O[C@@H]2O[C@H](CO)[C@H](O)[C@H](O[C@]3(C(=O)O)C[C@H](O)[C@@H](NC(C)=O)[C@H]([C@H](O)[C@H](O)CNC(=O)c4ccc(F)cc4)O3)[C@H]2O)[C@H]1NC(C)=O | –

Reference: ChEMBL document CHEMBL1833949, “High affinity sialoside ligands of myelin associated glycoprotein” (Bioorg Med Chem Lett, 2011)
